Measured values published in ChEMBL document CHEMBL1125313, “Analogs of Ac-CCK-7 incorporating dipeptide mimics in place of Met28-Gly29” (J Med Chem, 1992).
Starred links: 1 amine or outer side, 2 acyl side, 3 side chain; linkers in the order of their positions; H or OH if unused. Non-standard residues stand in square brackets, D forms with d. Residues, ends and D or L forms follow the SMILES beside them. Phe(4-SO3H) = N[C@@H](Cc1ccc(S(=O)(=O)O)cc1)C(=O)O; X3 = O=C(C[C@@H]1CCCC[C@@H]1N[*:1])[*:2]; X5 = O=C(C[C@H]1CCCC[C@@H]1N[*:1])[*:2]; X1 = Cc1c(N[*:1])cccc1C(=O)[*:2]; X4 = Cc1ccc(N[*:1])cc1C(=O)[*:2]; 3Abz = Nc1cccc(C(=O)O)c1; 4Abz = Nc1ccc(C(=O)O)cc1; CO = O=C([*:1])[*:2]; Ahx = NCCCCCC(=O)O; Ava = NCCCCC(=O)O; GABA = NCCCC(=O)O; βAla = NCCC(=O)O

How the values were obtained:
[1] = system: Rattus norvegicus; experiment: Compound was evaluated for its ability to suppress food intake in one of two meal-fed rats after intraperitoneal administration of 1240 ug/kg; assay type: functional
Procedure, shortened: (§1)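 Male Sprague-Dawley rats fed in one of two meal models, peptide ip. In "1-2-1" model, rats trained 4 days to eat ground chow 9–10 a.m. and 12–1 p.m., dosed 15 min before first meal, groups of 5–6. Or rats fasted 17 h overnight, given vehicle (100% DMSO) or peptide ip, 0.33 mL/kg, food weighed after 1 h, groups of 5–7. First-hour intake as % of control. ED50 from log-probit analysis; t-test versus controls.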

[2] = biological target: T1, Gastrin/cholecystokinin type B receptor (Bos taurus, UniProt P79266); experiment: Inhibition of [3H]propionyl-CCK-8 binding to Cholecystokinin type B receptor in bovine striatum; assay type: tissue-based
T1 sequence (P79266 whole entry): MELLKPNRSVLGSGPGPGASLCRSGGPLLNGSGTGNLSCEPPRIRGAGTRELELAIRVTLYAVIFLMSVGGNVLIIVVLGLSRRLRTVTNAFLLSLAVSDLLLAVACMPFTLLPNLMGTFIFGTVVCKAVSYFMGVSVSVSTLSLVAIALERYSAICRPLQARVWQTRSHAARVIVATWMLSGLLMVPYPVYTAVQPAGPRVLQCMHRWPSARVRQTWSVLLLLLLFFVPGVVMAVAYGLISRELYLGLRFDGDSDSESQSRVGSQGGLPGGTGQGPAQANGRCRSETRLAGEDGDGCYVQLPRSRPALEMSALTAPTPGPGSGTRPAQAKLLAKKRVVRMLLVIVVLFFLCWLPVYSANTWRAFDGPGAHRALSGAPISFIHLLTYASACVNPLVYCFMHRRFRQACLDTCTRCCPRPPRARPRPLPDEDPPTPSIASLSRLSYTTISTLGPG
Procedure, shortened: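 Frozen bovine striatum homogenized at 0 °C in 10 mM HEPES, 130 mM NaCl, 5 mM MgCl2, pH 7.4. Pellet (48000g) resuspended in same buffer plus PMSF and bacitracin, ~0.26 mg protein per 2 mL. Incubated 30 min at 25 °C with 0.15 nM (final) [propionyl-3H]CCK-8. GF/B filtration, scintillation counting. Nonspecific binding with 1 μM CCK-8. IC50 by log-probit; actives confirmed in duplicate.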

[3] = biological target: T2, Cholecystokinin receptor type A (Rattus norvegicus, UniProt P30551); experiment: The compound was tested in vitro for inhibition of specific [3H]propionyl-CCK-8 binding to Cholecystokinin type A receptor in rat pancreatic membranes; assay type: cell membranes, Membrane
T2 sequence (P30551 whole entry): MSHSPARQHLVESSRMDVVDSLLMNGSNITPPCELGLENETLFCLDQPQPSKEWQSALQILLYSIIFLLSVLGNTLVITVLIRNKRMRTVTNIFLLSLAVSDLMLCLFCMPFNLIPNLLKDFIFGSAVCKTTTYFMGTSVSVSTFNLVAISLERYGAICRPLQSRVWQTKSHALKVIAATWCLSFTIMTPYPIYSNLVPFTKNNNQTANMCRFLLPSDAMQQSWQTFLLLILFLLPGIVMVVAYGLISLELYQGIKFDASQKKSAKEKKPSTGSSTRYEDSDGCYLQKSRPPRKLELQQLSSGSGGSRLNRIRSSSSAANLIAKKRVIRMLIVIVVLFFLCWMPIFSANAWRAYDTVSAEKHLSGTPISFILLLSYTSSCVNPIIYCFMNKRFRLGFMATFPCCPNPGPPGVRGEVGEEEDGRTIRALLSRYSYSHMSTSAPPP
Procedure, shortened: (§2)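 Fresh pancreas from fasted rats homogenized at 0 °C in 10 mM HEPES, 130 mM NaCl, 5 mM MgCl2, pH 7.4. Pellet (48000g) resuspended in same buffer plus PMSF and bacitracin, ~0.100 mg protein per 1 mL. Incubated 30 min at 25 °C with 0.15 nM (final) [propionyl-3H]CCK-8. Filtered on GF/B and counted. Nonspecific binding with 1 μM CCK-8. IC50 by log-probit; actives confirmed in duplicate.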

[4] = system: Rattus norvegicus; experiment: Dose which caused 50% inhibition of the control intake was determined by log-probit analysis after intraperitoneal administration; assay type: functional; settings: ip; procedure, shortened: as §1
[5] = system: Rattus norvegicus; experiment: Compound was evaluated for its ability to suppress food intake in one of two meal-fed rats after intraperitoneal administration of 320 ug/kg; assay type: functional; procedure, shortened: as §1
[6] = biological target: T2, Cholecystokinin receptor type A; experiment: The compound was tested in vitro for inhibition of specific [3H]propionyl-CCK-8 binding to cholecystokinin type A receptor in rat pancreatic membranes; assay type: cell membranes, Membrane; procedure, shortened: as §2
[7] = system: Rattus norvegicus; experiment: Compound was evaluated for its ability to suppress food intake in one of two meal-fed rats after intraperitoneal administration of 32 ug/kg; assay type: functional; procedure, shortened: as §1
[8] = Dose which caused 50% inhibition of the control intake was determined by log-probit analysis after intraperitoneal administration (CCK-8 receptor); settings: Rattus norvegicus
[9] = system: Rattus norvegicus; experiment: Compound was evaluated for its ability to suppress food intake in one of two meal-fed rats after intraperitoneal administration of 0.3 ug/kg; assay type: functional; procedure, shortened: as §1
[10] = system: Rattus norvegicus; experiment: Compound was evaluated for its ability to suppress food intake in one of two meal-fed rats after intraperitoneal administration of 20 ug/kg; assay type: functional; procedure, shortened: as §1
[11] = system: Rattus norvegicus; experiment: Compound was evaluated for its ability to suppress food intake in one of two meal-fed rats after intraperitoneal administration of 3 ug/kg; assay type: functional; procedure, shortened: as §1
[12] = system: Rattus norvegicus; experiment: Compound was evaluated for its ability to suppress food intake in one of two meal-fed rats after intraperitoneal administration of 10 ug/kg; assay type: functional; procedure, shortened: as §1
[13] = system: Rattus norvegicus; experiment: Compound was evaluated for its ability to suppress food intake in one of two meal-fed rats after intraperitoneal administration of […]; assay type: functional
[14] = system: Rattus norvegicus; experiment: Compound was evaluated for its ability to suppress food intake in one of two meal-fed rats after intraperitoneal administration of 14 ug/kg; assay type: functional; procedure, shortened: as §1

SMILES	IC50 [2]	IC50 [3]	ED50 [4]	Control [5]	IC50 [6]	Control [7]	Control [11]	other results
CSCC[C@H](NC(=O)[C@H](Cc1c[nH]c2ccccc12)NC(=O)c1ccc(NC(=O)[C@H](Cc2ccc(S(=O)(=O)O)cc2)NC(=O)O)cc1)C(=O)N[C@@H](CC(=O)O)C(=O)N[C@@H](Cc1ccccc1)C(N)=O ({CO}-[Phe(4-SO3H)][4Abz]WMDF-NH2)	0.085 nM	1600 nM	> 1240 µmol/kg					Control [1]: 75%
CSCC[C@H](NC(=O)[C@H](Cc1c[nH]c2ccccc12)NC(=O)CCCCCNC(=O)[C@H](Cc1ccc(S(=O)(=O)O)cc1)NC(=O)O)C(=O)N[C@@H](CC(=O)O)C(=O)N[C@@H](Cc1ccccc1)C(N)=O ({CO}-[Phe(4-SO3H)][Ahx]WMDF-NH2)	13 nM			80%	360 nM			
CSCC[C@H](NC(=O)[C@H](Cc1c[nH]c2ccccc12)NC(=O)CCCNC(=O)[C@H](Cc1ccc(S(=O)(=O)O)cc1)NC(=O)O)C(=O)N[C@@H](CC(=O)O)C(=O)N[C@@H](Cc1ccccc1)C(N)=O ({CO}-[Phe(4-SO3H)][GABA]WMDF-NH2)	1.8 nM			1%	4.9 nM	11%	69%	ED50 [8]: 4.7 µmol/kg; Control [9]: 104%; Control [10]: 6%
CSCC[C@H](NC(=O)[C@H](Cc1c[nH]c2ccccc12)NC(=O)c1cccc(NC(=O)[C@H](Cc2ccc(S(=O)(=O)O)cc2)NC(=O)O)c1)C(=O)N[C@@H](CC(=O)O)C(=O)N[C@@H](Cc1ccccc1)C(N)=O ({CO}-[Phe(4-SO3H)][3Abz]WMDF-NH2)	0.48 nM	2.1 nM	3 µmol/kg	4%		14%	52%	
CSCC[C@H](NC(=O)[C@H](Cc1c[nH]c2ccccc12)NC(=O)C[C@H]1CCCC[C@@H]1NC(=O)[C@H](Cc1ccc(S(=O)(=O)O)cc1)NC(=O)O)C(=O)N[C@@H](CC(=O)O)C(=O)N[C@@H](Cc1ccccc1)C(N)=O ({CO}-[Phe(4-SO3H)][X5]WMDF-NH2)		165 nM	> 320 µmol/kg	90%				
CSCC[C@H](NC(=O)[C@H](Cc1ccc(S(=O)(=O)O)cc1)NC(=O)O)C(=O)NCC(=O)N[C@@H](Cc1c[nH]c2ccccc12)C(=O)N[C@@H](CCSC)C(=O)N[C@@H](CC(=O)O)C(=O)N[C@@H](Cc1ccccc1)C(N)=O ({CO}-[Phe(4-SO3H)]MGWMDF-NH2)	4.4 nM				0.6 nM	6%	81%	Control [12]: 36%; ED50 [8]: 7 µmol/kg
CSCC[C@H](NC(=O)[C@H](Cc1c[nH]c2ccccc12)NC(=O)c1cc(NC(=O)[C@H](Cc2ccc(S(=O)(=O)O)cc2)NC(=O)O)ccc1C)C(=O)N[C@@H](CC(=O)O)C(=O)N[C@@H](Cc1ccccc1)C(N)=O ({CO}-[Phe(4-SO3H)][X4]WMDF-NH2)	5 nM	73 nM	> 320 µmol/kg	95%				
CSCC[C@H](NC(=O)[C@H](Cc1c[nH]c2ccccc12)NC(=O)c1cccc(NC(=O)[C@H](Cc2ccc(S(=O)(=O)O)cc2)NC(=O)O)c1C)C(=O)N[C@@H](CC(=O)O)C(=O)N[C@@H](Cc1ccccc1)C(N)=O ({CO}-[Phe(4-SO3H)][X1]WMDF-NH2)	0.91 nM	2.7 nM	24 µmol/kg	5.9%		44%		Control [13]: 104%; Control [14]: 58%
CSCC[C@H](NC(=O)[C@H](Cc1c[nH]c2ccccc12)NC(=O)C[C@@H]1CCCC[C@@H]1NC(=O)[C@H](Cc1ccc(S(=O)(=O)O)cc1)NC(=O)O)C(=O)N[C@@H](CC(=O)O)C(=O)N[C@@H](Cc1ccccc1)C(N)=O ({CO}-[Phe(4-SO3H)][X3]WMDF-NH2)	3.4 nM	161 nM	> 320 µmol/kg	80%				
CSCC[C@H](NC(=O)[C@H](Cc1c[nH]c2ccccc12)NC(=O)CCNC(=O)[C@H](Cc1ccc(S(=O)(=O)O)cc1)NC(=O)O)C(=O)N[C@@H](CC(=O)O)C(=O)N[C@@H](Cc1ccccc1)C(N)=O ({CO}-[Phe(4-SO3H)][βAla]WMDF-NH2)	3600 nM				10000 nM	108%		
CSCC[C@H](NC(=O)[C@H](Cc1c[nH]c2ccccc12)NC(=O)CCCCNC(=O)[C@H](Cc1ccc(S(=O)(=O)O)cc1)NC(=O)O)C(=O)N[C@@H](CC(=O)O)C(=O)N[C@@H](Cc1ccccc1)C(N)=O ({CO}-[Phe(4-SO3H)][Ava]WMDF-NH2)	9 nM			9%	22 nM	54%	102%	
CSCC[C@H](NC(=O)[C@H](Cc1c[nH]c2ccccc12)NC(=O)CNC(=O)[C@H](Cc1ccc(S(=O)(=O)O)cc1)NC(=O)O)C(=O)N[C@@H](CC(=O)O)C(=O)N[C@@H](Cc1ccccc1)C(N)=O ({CO}-[Phe(4-SO3H)]GWMDF-NH2)	1300 nM				1200 nM	69%		
